Values after ≈ are worked out from the molar mass of the structure shown. Active and inactive are the calls of the source. No cut-off for these calls is given here.

The text below walks through data of ChEMBL document CHEMBL3351489, “Design, synthesis, and structure-activity relationships of a series of novel N-aryl-2-phenylcyclopropanecarboxamide that are potent and orally active orexin receptor antagonists” (Bioorg Med Chem, 2014).

Data set [1] deals with T1, Orexin receptor type 2 (Homo sapiens, UniProt O43614).
T1 sequence (O43614 whole entry): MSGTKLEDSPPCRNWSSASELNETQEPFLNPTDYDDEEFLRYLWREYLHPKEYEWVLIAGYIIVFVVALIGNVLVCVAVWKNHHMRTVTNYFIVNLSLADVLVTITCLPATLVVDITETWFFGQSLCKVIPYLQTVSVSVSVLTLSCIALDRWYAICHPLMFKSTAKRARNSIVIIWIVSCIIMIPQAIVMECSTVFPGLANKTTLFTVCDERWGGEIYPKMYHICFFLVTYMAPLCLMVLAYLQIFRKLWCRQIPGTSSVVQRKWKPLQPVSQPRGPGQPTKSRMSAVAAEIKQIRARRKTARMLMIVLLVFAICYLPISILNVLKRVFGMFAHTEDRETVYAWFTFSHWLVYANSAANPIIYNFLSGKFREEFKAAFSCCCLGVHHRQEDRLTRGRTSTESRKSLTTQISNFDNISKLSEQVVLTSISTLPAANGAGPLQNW
The data set can be described thus: Displacement of [125I]-Orexin A from human OX2R expressed in CHO cells after 30 mins by topcount analysis. The data set is classed as cell-based.

The target in data set [2] is T2, Orexin/Hypocretin receptor type 1 (Homo sapiens, UniProt O43613).
T2 sequence (O43613 whole entry): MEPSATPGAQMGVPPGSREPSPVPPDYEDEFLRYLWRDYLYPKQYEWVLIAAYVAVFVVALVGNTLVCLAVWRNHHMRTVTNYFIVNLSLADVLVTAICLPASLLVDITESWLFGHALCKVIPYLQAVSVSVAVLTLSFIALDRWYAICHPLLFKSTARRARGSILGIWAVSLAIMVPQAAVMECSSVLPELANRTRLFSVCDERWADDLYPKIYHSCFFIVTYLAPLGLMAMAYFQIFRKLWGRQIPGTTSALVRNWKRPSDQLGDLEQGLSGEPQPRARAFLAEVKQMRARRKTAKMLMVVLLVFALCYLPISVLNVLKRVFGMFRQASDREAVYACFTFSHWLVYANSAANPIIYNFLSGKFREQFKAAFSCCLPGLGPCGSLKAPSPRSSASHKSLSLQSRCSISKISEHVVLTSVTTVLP
In words: Displacement of [125I]-Orexin A from human OX1R expressed in CHO cells after 30 mins by topcount analysis. The data set is classed as cell-based. Put shortly:
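Membranes from CHO cells expressing human OX1R, […] per well, in 25 mM HEPES pH 7.5 with MgCl2, CaCl2, 0.5% BSA, sodium azide, Tween 20; incubated with [125I]-orexin A 30 min at rt on scintillation plate, washed, counted. Nonspecific binding with excess unlabelled orexin A; % inhibition from DPM; mean of 3 wells, single measurement.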

A short description of data set [3]: Ratio of efflux ratio of permeability in pig LLC-MDR1 cells to efflux ratio of permeability in pig LLC-PK1 cells. The data set is classed as ADME, cell-based, Sus scrofa. Put shortly: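 LLC-PK1 and MDR1-transfected LLC-PK1 cells grown 5 days on porous inserts (5% CO2, 37 °C). Monolayers preincubated 2 h in HBSS with 10 mM HEPES; compound added apical or basal, 2 h at 37 °C. Receiver side sampled, quantified by LC/MS; Papp from permeated amount, time, initial concentration and membrane area.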

Data set [4] is described as follows: Aqueous solubility of the compound in PBS at pH 7.4 after 15 mins by HPLC method. The data set is classed as physicochemical.
Data set [5] in a line: Plasma concentration in C57BL/6N mouse at 100 mg/kg, po after 1 hr. The data set is classed as ADME, organism-based. Further details: dose 100 mg/kg, route oral. In a few lines: (§1)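 Male C57BL/6N mice given single oral 100 mg/kg (suspension in 0.5% methylcellulose, or saline/Cremophor EL/DMSO 85:10:5). At 1 or 3 h, CSF taken from cisterna magna under pentobarbital, then aortic blood for plasma. Samples protein-precipitated with methanol/acetonitrile plus propranolol internal standard; LC/MS/MS in positive MRM mode, 1/x²-weighted calibration; mean ± SEM.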

Data set [6] is described as follows: Plasma concentration in C57BL/6N mouse at 100 mg/kg, po after 3 hrs. Further details: dose 100 mg/kg, route oral. The data set is classed as ADME, organism-based. In a few lines:
as §1

Data set [7] can be described thus: Drug uptake in CSF of C57BL/6N mouse at 100 mg/kg, po after 1 hr. The data set is classed as ADME, organism-based, Cerebrospinal fluid. The arrangement: dose 100 mg/kg, route oral. Conditions: read-out: Drug uptake. In a few lines: as §1
Data set [8] in a line: Drug uptake in CSF of C57BL/6N mouse at 100 mg/kg, po after 3 hrs. Further details: dose 100 mg/kg, route oral. Conditions: read-out: Drug uptake. The data set is classed as ADME, organism-based, Cerebrospinal fluid. Put shortly:
as §1

Data set [9] relates to Mus musculus. The data set can be described thus: Induction of sleep in C57BL/6NCrlCrlj mouse assessed as reduction in wakefulness time at 100 mg/kg up to 3 hrs by EEG/EMG analysis. The data set is classed as functional, organism-based. Further details: dose 100 mg/kg. In a few lines: (§2)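 Oral dosing immediately before lights out, vehicle 10% Cremophor EL, 5% DMSO in saline (n = 7 per group). EEG/EMG amplified, filtered (50 Hz line), sampled at 128 Hz. Recordings were scored automatically in 10-s epochs as wakefulness, non-REM or REM sleep and checked by a blinded observer. Minutes were summed over 3 h from dosing relative to vehicle, with one-way ANOVA and Dunnett test.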

Data set [10] relates to Mus musculus. In words: Induction of non-REM sleep in C57BL/6NCrlCrlj mouse at 100 mg/kg up to 3 hrs by EEG/EMG analysis. The data set is classed as functional, organism-based. Further details: dose 100 mg/kg. Put shortly: as §2
Data set [11] has as its system Mus musculus. The data set can be described thus: Reduction in locomotor activity in ddY mouse model at 100 mg/kg, po after 1 hr. The data set is classed as functional, organism-based. The arrangement: dose 100 mg/kg. Put shortly:
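Male ddY mice kept on 12-h light/dark cycle; oral 10, 30 or 100 mg/kg (DMSO stock diluted twentyfold in 10% Cremophor EL/saline), n = 8 per dose, vehicle n = 16. Ambulation counted as infrared beam breaks in an open-field box over 1 h after dosing; mean ± SEM, one-way ANOVA with Dunnett versus vehicle.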

Data set [12] deals with Mus musculus. In words: Induction of sleep in po dosed C57BL/6NCrlCrlj mouse assessed as reduction in wakefulness time up to 3 hrs by EEG/EMG analysis. The data set is classed as functional, organism-based. In a few lines: (§3)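 Mice with EEG/EMG recording dosed orally (30 or 100 mg/kg, vehicle 10% Cremophor EL, 5% DMSO in saline; n = 7) immediately before lights out. Signals sampled at 128 Hz, 50 Hz filtered; 10-s epochs auto-scored as wake, non-REM or REM, then checked by a blinded observer. Minutes summed hourly and over 3 h; one-way ANOVA with Dunnett versus vehicle.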

Data set [13] has as its system Mus musculus. In words: Induction of non-REM sleep in po dosed C57BL/6NCrlCrlj mouse up to 3 hrs by EEG/EMG analysis. The data set is classed as functional, organism-based. In a few lines: as §3
For data set [14], the system named is Mus musculus. In words: Induction of REM sleep in C57BL/6NCrlCrlj mouse at 30 to 100 mg/kg, po up to 3 hrs by EEG/EMG analysis. The data set is classed as functional, organism-based. In a few lines: as §3

For `O=C(Nc1ccccn1)[C@@H]1C[C@@]1(COc1ccccc1)c1ccccc1`, the Ki is 967 nM in [1] and 6840 nM in [2].

In the case of `COc1ccc(OCC2(c3ccccc3)CC2C(=O)Nc2ccc(C#N)cn2)cc1OC` (single isomer, unassigned; (-)) [listing 1 of 2 here], the Ki is 5 nM in [1] and 106 nM in data set [2]. In data set [3], the Ratio was determined as 1.1. This compound also returned a solubility at 0.25 h in [4] of 15 µM (≈ 6.44 µg/mL). Besides, the concentration at 1 h in data set [5] amounted to 9900 nM; in data set [7], 245 nM. For the same compound, the figures for the concentration at 3 h in data set [6] and in [8] were 3740 nM and 94 nM, respectively.

Consider `COc1ccc(OC[C@@]2(c3ccccc3)C[C@H]2C(=O)NC2CCCCC2)cc1OC`, for which the Ki in [1] worked out at 7850 nM; in data set [2] it was 2990 nM.

In the case of `COc1ccc(OC[C@@]2(c3ccccc3)C[C@H]2C(=O)Nc2ccccn2)cc1OC`, the Ki in [1] is 36 nM; in [2] it was 1070 nM. The Ratio in data set [3] is listed as 0.9. The same compound came in with a solubility at 0.25 h in data set [4] of 32 µM (≈ 12.9 µg/mL).

In the case of `COCc1ccc(OC[C@@]2(c3ccccc3)C[C@H]2C(=O)Nc2ccccn2)cc1OC`, the Ki in data set [1] stood at 3340 nM; in data set [2], 772 nM.

For the compound `COc1ccc(OC[C@@]2(c3ccccc3)C[C@H]2C(=O)Nc2nc(C)cs2)cc1OC`, the figures for the Ki in data set [1] and in data set [2] were 14 nM and 832 nM, respectively. In addition, the Ratio in data set [3] is 1.5. In data set [4], this compound returned a solubility at 0.25 h of 11 µM (≈ 4.67 µg/mL).

With `COc1ccc(OC[C@@]2(c3ccccc3)C[C@H]2C(=O)Nc2ccccc2)cc1OC`, the Ki in data set [1] and in data set [2] was 7.2 nM each time. Also, in data set [3], the Ratio was determined as 0.6. This compound gave a solubility at 0.25 h in data set [4] of 2 µM (≈ 0.807 µg/mL).

Take `COc1ccc(OC[C@@]2(c3ccccc3)C[C@H]2C(=O)Nc2cc(C)on2)cc1OC`: the Ki was found to be 28 nM in [1] and 505 nM in [2]. In addition, the solubility at 0.25 h in data set [4] was under 1 µM.

As to `COc1ccc(OC[C@@]2(c3ccccc3)C[C@H]2C(=O)c2ccccc2)cc1OC`, the Ki in [1] is 8650 nM; in [2] it was over 10000 nM.

As to `COc1cccc(OC[C@@]2(c3ccccc3)C[C@H]2C(=O)Nc2ccccn2)c1`, the Ki is 1330 nM in data set [1] and over 10000 nM in data set [2].

`Cc1nc(C(=O)N2CCCC[C@H]2CNC(=O)c2cccc3occc23)c(-c2ccc(F)cc2)s1` [SB-649868] came in with a Ki in data set [1] of 8.5 nM.

With `COc1ccc(OC[C@@]2(c3ccccc3)C[C@H]2C(=O)Cc2ccccc2)cc1OC`, the Ki in data set [1] and in data set [2] was over 10000 nM each time.

Regarding `COc1ccc(OC[C@@]2(c3ccccc3)C[C@H]2C(=O)Nc2ncc(C)s2)cc1OC`, the inhibitory constant (Ki) in [1] was 35 nM; in [2] it was 291 nM. Moreover, the Ratio in [3] is recorded as 2.4. The compound also displayed a solubility at 0.25 h in data set [4] of under 1 µM.

As to `COc1ccc(OC[C@@]2(c3ccccc3)C[C@H]2C(=O)Nc2ccncc2)cc1OC`, the figures for the Ki in data set [1] and in data set [2] were 85 nM and 1420 nM, respectively. Moreover, the Ratio in [3] was 4.9.

`COc1ccc(OC[C@@]2(c3ccccc3)C[C@H]2C(=O)Nc2cc(C#N)ccn2)cc1OC`: the Ki came out at 34 nM in data set [1] and 103 nM in data set [2]. The Ratio in data set [3] turned out to be 1. Also, the solubility at 0.25 h in data set [4] was 10 µM (≈ 4.29 µg/mL).

With `COc1ccc(OCC2(c3ccccc3)CC2C(=O)Nc2ccc(C#N)cn2)cc1OC` (single isomer, unassigned; (+)), the Ki in data set [1] and in [2] was over 2000 nM in each case.

On to `COc1ccc(OC[C@@]2(c3ccccc3)C[C@H]2C(=O)Nc2ccc(C#N)cn2)cc1OC` (racemic), for which the inhibition constant Ki in data set [1] is 14 nM; in data set [2], 123 nM. For the same compound, the Ratio in data set [3] was 1.1. Besides, the solubility at 0.25 h in data set [4] was 22 µM (≈ 9.45 µg/mL).

For `COc1ccc([C@]2(COc3ccccc3)C[C@H]2C(=O)Nc2ccccn2)cc1OC`, the Ki is 129 nM in data set [1] and over 10000 nM in data set [2].

As to `Cc1ccc(-c2nc3ccc(C)cn3c2CC(=O)N(C)C)cc1`, the result in [9] and in data set [10] was Active.

Take `COc1ccc(OC[C@@]2(c3ccccc3)C[C@H]2C(=O)Nc2cccnc2)cc1OC`: the Ki in data set [1] worked out at 51 nM; in data set [2], 206 nM. Further, the Ratio in [3] is listed as 3.4.

With `COc1ccc(OCC2(c3ccccc3)CC2C(=O)Nc2ccc(C#N)cn2)cc1OC` (single isomer, unassigned; (-)) [listing 2 of 2 here], the result in [11] was Active. Also, the Activity entry in data set [12] and in data set [13] was “Dose-dependent effect” in each case. Besides, in [14], the result was inactive.

For `COc1ccc(OC[C@@]2(c3ccccc3)C[C@H]2C(=O)N2CCCc3ccccc32)cc1OC`, the Ki in data set [1] and in data set [2] was over 10000 nM each time.

For the compound `COc1ccc(OC[C@@]2(c3ccccc3)C[C@H]2C(=O)N(C)c2ccccc2)cc1OC`, the Ki came to 4680 nM in [1] and 7540 nM in data set [2].

For `COc1ccc(OC[C@@]2(c3ccccc3)C[C@H]2CNc2ccccc2)cc1OC`, the Ki in [1] turned out to be 4230 nM; in data set [2] it was 4160 nM.

Turning to `COCc1cc(OC[C@@]2(c3ccccc3)C[C@H]2C(=O)Nc2ccccn2)ccc1OC`, the figures for the Ki in [1] and in data set [2] were 384 nM and 747 nM, respectively.

Consider `COc1ccc(OC[C@@]2(c3ccccc3)C[C@H]2C(=O)Nc2ccccn2)cc1`, for which the Ki is 588 nM in data set [1] and 5540 nM in [2].
